The subject of test [1] is Trypanosoma cruzi. Description: In vitro growth inhibition of epimastigotes of Trypanosoma cruzi. It is filed as functional, organism-based. In a few lines:
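Y-strain epimastigotes were grown in axenic culture and proliferation was measured. Compounds came from 10 mg mL-1 DMSO stocks, diluted 1:2 serially in medium to final levels of 0.76–25, each in triplicate. IC50 was derived by linear regression.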

Test [2] concerns Trypanosoma cruzi. Description: In vitro growth inhibition of amastigotes of Trypanosoma cruzi. It is filed as functional, organism-based. The procedure, abridged:
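Intracellular amastigotes, Y-strain, in in vitro infected murine peritoneal macrophages. Compounds were held as 10 mg mL-1 DMSO stocks and serially diluted in medium before use. Read-out was the reduction in intracellular amastigote number. IC50 was obtained by linear regression.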

SMILES strings stand for the structures. A value given as a limit tells only on which side of the number the result lay.

As a reminder, the IC50 is the point on the concentration scale where inhibition reaches its midpoint. Low readings indicate greater potency in that assay, high ones weaker potency in that assay. `O=C(/C=C/c1ccc2c(c1)OCO2)N1CCOCC1` showed an IC50 with Trypanosoma cruzi [1] greater than 95.8 µM.

`CC(C)N(C(=O)/C=C/C=C/c1ccc2c(c1)OCO2)C(C)C`: the IC50 with Trypanosoma cruzi [2] was determined as 7.77 µM; in the test with Trypanosoma cruzi [1], 14.8 µM. For the molecule `O=C(/C=C/C=C/c1ccc2c(c1)OCO2)NCc1ccccc1`, the IC50 in the test with Trypanosoma cruzi [1] is greater than 81.4 µM.

Molecule `CN1CCN(C(=O)/C=C/C=C/c2ccc3c(c2)OCO3)CC1` gave an IC50 in the test with Trypanosoma cruzi [1] greater than 83.3 µM. Turning to `O=C(/C=C/C=C/c1ccc2c(c1)OCO2)N1CCOCC1`, the figures for the 50% inhibitory concentration (IC50) with Trypanosoma cruzi [2] and in the test with Trypanosoma cruzi [1] were 5.71 µM and 56.1 µM, respectively. Regarding `O=C(/C=C/C=C/C=C/c1ccc2c(c1)OCO2)N1CCCCC1`, the half-maximal inhibitory concentration (IC50) in the test with Trypanosoma cruzi [2] was determined as 7.4 µM; in the test on Trypanosoma cruzi [1], 10.7 µM. With `O=C(/C=C/C=C/c1ccc2c(c1)OCO2)OC1CCCCC1`, in the test on Trypanosoma cruzi [1], the IC50 was greater than 83.3 µM.

`COc1ccc(CCNC(=O)/C=C/C=C/c2ccc3c(c2)OCO3)cc1OC` displayed a half-inhibitory concentration (IC50) in the test on Trypanosoma cruzi [1] greater than 65.6 µM. For the molecule `C(/C=C/c1ccc2c(c1)OCO2)=C\CN1CCCCC1`, the half-maximal inhibitory concentration (IC50) with Trypanosoma cruzi [2] is 9.63 µM; in the test on Trypanosoma cruzi [1] it was 17.5 µM.

In the case of `O=C(Cn1ccnc1[N+](=O)[O-])NCc1ccccc1` [BENZNIDAZOLE], the IC50 in the test with Trypanosoma cruzi [2] was determined as 2.58 µM.

As for `O=C(/C=C/c1ccc2c(c1)OCO2)N1CCCCC1` [ILEPCIMIDE], in the test with Trypanosoma cruzi [1], the IC50 was greater than 96.5 µM. On the same count and under the same terms, under `O=C(O)/C=C/C=C/c1ccc2c(c1)OCO2` [PIPERIC ACID] stands greater than 115 µM. Take `O=C(CCCCc1ccc2c(c1)OCO2)N1CCCCC1` [TETRAHYDROPIPERINE]: the IC50 in the test on Trypanosoma cruzi [2] is 11.5 µM; in the test on Trypanosoma cruzi [1] it was 19.4 µM.
